Shown are actives, neighbours in structure and some others; about 2.6% of the full set was active somewhere.
SENP6 inh: blocks the human protease SENP6; Recombinant SENP6 catalytic domain, aminoluciferin luminescence; inhibition, % at 10 µM; 330,000 tested, 1.8% active; AID 2599;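 active means inhibition above about 50% at the single tested dose, limit read from the data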;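 further: plate controls were DMSO wells with enzyme for no effect and DMSO wells lacking enzyme for full effect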
SENP1 FRET inh: inhibitors of human SENP1 SUMO protease catalytic domain. Q9P0U3. recombinant SENP1 catalytic domain, CyPet-SUMO1-YPet FRET cleavage. inhibition, % at 10 µM. 360,000 tested, 0.21% active;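 active means inhibition at least 30% at 10 µM, raw YFP signal under a set limit, fluorescence ratio 0.5 to 1.5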;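 further: 0% = enzyme with DMSO and 100% = no enzyme wells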
Target sequence (Q9P0U3 419-644 limits assumed): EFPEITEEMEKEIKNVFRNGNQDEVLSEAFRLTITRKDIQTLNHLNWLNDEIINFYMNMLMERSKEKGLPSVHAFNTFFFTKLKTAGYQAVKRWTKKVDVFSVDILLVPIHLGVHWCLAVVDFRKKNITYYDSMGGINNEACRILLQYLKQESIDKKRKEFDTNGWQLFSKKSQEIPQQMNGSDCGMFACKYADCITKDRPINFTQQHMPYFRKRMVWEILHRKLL
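Assay system – human recombinant His6-tagged SENP1 catalytic domain enzyme · Input – SENP1 enzyme, 20 pM final · Buffer or medium – Tris pH 8 buffer plus EDTA, NaCl, BME, BSA, NP40, catalase · Schedule – 50 min reaction at room temperature · Technique – FRET read of cyan and yellow fluorescence · Control set – no-enzyme wells low, DMSO-plus-enzyme wells high control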
Platelet DG rel: platelet dense granule release activity | 300,000 tested, 0.22% active | AID 1663 | inhibition, %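 (compounds screened at 7.5 µM in platelet-rich plasma)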 | human platelet-rich plasma, SFLLRN dense granule ATP release, luminescence;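 active means mean replicate score, as percent of positive control, at or above 50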
SENP7 block: blocks the human protease SENP7 | Q9BQF6 | recombinant SENP7, Z-RLRGG-aminoluciferin luminescence, 40 min | inhibition, % at 5 µM | 330,000 tested, 1.5% active;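 active means inhibition above about 50% at the single test dose, limit read from the data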;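 further: plate controls were DMSO with enzyme for no effect and no enzyme buffer wells for full effect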
Target sequence (Q9BQF6 706-1050 limits assumed): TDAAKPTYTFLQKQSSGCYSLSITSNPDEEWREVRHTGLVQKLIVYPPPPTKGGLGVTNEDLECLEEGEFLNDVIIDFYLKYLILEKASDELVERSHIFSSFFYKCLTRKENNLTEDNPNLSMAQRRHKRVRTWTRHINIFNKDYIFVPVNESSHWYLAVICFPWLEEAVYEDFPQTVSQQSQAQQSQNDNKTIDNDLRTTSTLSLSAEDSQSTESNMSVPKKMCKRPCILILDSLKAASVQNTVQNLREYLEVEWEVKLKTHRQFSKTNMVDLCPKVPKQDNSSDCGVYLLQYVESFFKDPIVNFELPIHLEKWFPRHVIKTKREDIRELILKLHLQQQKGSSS
SENP8 block-1: blocks the human protease SENP8; Q96LD8; 330,000 tested, 1.2% active; inhibition, % at 10 µM; purified SENP8, Z-RLRGG-aminoluciferin cleavage, luminescence; AID 2540; in the data active means inhibition above about 50%
SENP8 block-2: SENP8 (human) protease inhibition; Q96LD8; recombinant SENP8, Nedd8 substrate fluorescence; 360,000 tested, 0.64% active; inhibition, % at 20 µM; in the data active means inhibition mostly above about 40%, no sharp cut-off; inactive means mostly below about 27%
SENP8 conf: confirmation of human SENP8 protease inhibitors. shares compounds with SENP7 block. Recombinant SENP8, Z-RLRGG-aminoluciferin luminescence, 60 min. inhibition, % at 12.5 µM. 6,200 tested, 40% active. AID 488912;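 active means mean inhibition across replicates above about 50%, limit read from the data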
SENP6 confirm: human SENP6 inhibition, confirmed; shares compounds with SENP7 block; recombinant SENP6, Z-RLRGG-aminoluciferin luminescence; inhibition, % at 12.5 µM; 6,200 tested, 58% active; AID 488915
SENP7 conf: confirmation of human SENP7 protease inhibitors | shares compounds with SENP7 block | recombinant SENP7, Z-RLRGG-aminoluciferin luminescence, 40 min | inhibition, % at 12.5 µM | 6,200 tested, 69% active
Casp3 SENP sel: caspase-3 inhibition (SENP selectivity assay) | AID 488918 | 6,200 tested, 60% active | purified caspase-3, Z-DEVD-aminoluciferin luminescence, 60 min | inhibition, % at 12.5 µM | shares compounds with SENP7 block;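 active means mean inhibition above about 50%, limit read from the data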;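 further: plate controls were enzyme with DMSO for no effect and wells without caspase-3 for full effect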
Luc interf: luminescence interference (SENP counter-screen); inhibition, % at 12.5 µM; shares compounds with SENP7 block; 6,200 tested, 39% active; AID 488919; Pre-incubated SENP8/Z-RLRGG-aminoluciferin, luciferase luminescence interference;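 active means mean inhibition above about 50% when retested at one dose, limit read from the data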;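 further: plate controls were DMSO wells with completed reaction for no effect and substrate without enzyme for full effect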
Starred values were filed as active, the others as inactive.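 How the source made its calls, unless noted: active means mean inhibition above about 50% in the one-dose retest (limit read from the data); inactive means the rest.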

Results for O=C(Nc1nc2c(F)cccc2s1)c1ccc([N+](=O)[O-])o1 ?
SENP6 inh: 70.6*; SENP1 FRET inh: -2.3; Platelet DG rel: 0.6; SENP7 block: 23.0; SENP8 block-1: 42.6; SENP8 block-2: 3.9; SENP8 conf: -25.6; SENP6 confirm: -18.7; SENP7 conf: -9.6; Casp3 SENP sel: -2.9; Luc interf: -6.8

Results for CCOC(=O)c1sc2nc(C)cc(C)c2c1N ?
SENP6 inh: -8.9; SENP1 FRET inh: -27.2; Platelet DG rel: 2.5; SENP7 block: -1.0; SENP8 block-1: -4.1; SENP8 block-2: -288.6

Results for C[C@@H]1CCCCO[C@H](CN(C)C(=O)c2ccccc2)[C@@H](C)CN([C@H](C)CO)C(=O)c2cc(NC(=O)c3ccncc3)ccc2O1 ?
SENP1 FRET inh: 1.9; SENP8 block-2: 10.6

Results for N#Cc1c(/N=C/c2cccs2)sc2c1CCC2 ?
SENP6 inh: 64.6*; SENP1 FRET inh: -10.8; Platelet DG rel: 7.5; SENP7 block: 94.9*; SENP8 block-1: 79.2*; SENP8 block-2: 28.3; SENP8 conf: 35.3; SENP6 confirm: 34.9; SENP7 conf: 22.0; Casp3 SENP sel: 33.5; Luc interf: 22.4

Results for C=C(C)C(=O)Oc1ccc(N2C(=O)CCC2=O)cc1 ?
SENP6 inh: 1.4; SENP1 FRET inh: 1.7; Platelet DG rel: 0.3; SENP7 block: -4.1; SENP8 block-1: 1.9; SENP8 block-2: 28.8

How did CCCN1C(=O)c2ccc(C(=O)Nc3cc(C)ccc3O)cc2C1=O do in these assays?
SENP6 inh: -24.7; SENP1 FRET inh: 2.6; Platelet DG rel: 45.9; SENP7 block: 97.2*; SENP8 block-1: 51.0*; SENP8 block-2: 11.8; SENP8 conf: -21.9; SENP6 confirm: 20.4; SENP7 conf: 51.6*; Casp3 SENP sel: 50.1*; Luc interf: 0.8

Results for O=C1NC[C@H](CCCCN2CCN(CC3CCCCC3)C(=O)C2=O)N(CCc2ccccc2)C1=O ?
SENP1 FRET inh: 1.8; SENP8 block-2: 11.2

Results for N/C(=N\OC(=O)c1ccc(Br)o1)c1ccccn1 ?
SENP6 inh: 50.5*; SENP1 FRET inh: 1.8; Platelet DG rel: 2.4; SENP7 block: 88.2*; SENP8 block-1: 63.7*; SENP8 block-2: 14.7; SENP8 conf: 85.7*; SENP6 confirm: 84.8*; SENP7 conf: 96.7*; Casp3 SENP sel: 94.5*; Luc interf: 57.3*

How did CCN(CC)S(=O)(=O)c1ccc(C)c(NC(=O)COC(=O)C=C(C)C)c1 do in these assays?
SENP6 inh: 56.3*; SENP1 FRET inh: 0.0; Platelet DG rel: -8.8; SENP7 block: 6.2; SENP8 block-1: -4.7; SENP8 block-2: 27.4; SENP8 conf: -5.5; SENP6 confirm: -8.9; SENP7 conf: -3.4; Casp3 SENP sel: 6.1; Luc interf: 2.7

Results for CCN1CCN(C(=O)CN(CC)S(=O)(=O)c2ccc(F)cc2)CC1 ?
SENP6 inh: 4.6; SENP1 FRET inh: 0.0; Platelet DG rel: -5.7; SENP7 block: 0.5; SENP8 block-1: -4.8; SENP8 block-2: 5.5

Results for Cn1cccc1C(=O)OCc1cc(Cl)cc2c1OCOC2 ?
SENP6 inh: 75.1*; SENP1 FRET inh: 6.3; Platelet DG rel: -0.2; SENP7 block: 50.7*; SENP8 block-1: 45.1; SENP8 block-2: 10.0; SENP8 conf: 70.2*; SENP6 confirm: 72.1*; SENP7 conf: 90.0*; Casp3 SENP sel: 47.0; Luc interf: 64.6*

Results for O=C(NC(=S)Nc1cccc([N+](=O)[O-])c1)C1CCCCC1 ?
SENP6 inh: -15.3; SENP1 FRET inh: 2.4; Platelet DG rel: 11.6; SENP7 block: -1.5; SENP8 block-1: -1.4; SENP8 block-2: 11.0

How did CN(C)C(CNc1ccc(S(C)(=O)=O)cc1[N+](=O)[O-])c1ccccc1 (stereo unspecified) do in these assays?
SENP6 inh: 65.1*; SENP1 FRET inh: 3.2; Platelet DG rel: 1.2; SENP7 block: 5.8; SENP8 block-1: 44.0; SENP8 block-2: 33.8; SENP8 conf: 3.9; SENP6 confirm: 2.2; SENP7 conf: 6.2; Casp3 SENP sel: 2.3; Luc interf: 2.6

What do the screens show for `O=C(CCS(=O)(=O)Cc1ccccc1)Nc1nncs1`?
SENP6 inh: -13.6; SENP1 FRET inh: -0.8; Platelet DG rel: -21.6; SENP7 block: 1.9; SENP8 block-1: -4.0; SENP8 block-2: 7.4

Results for OCC1OC2C(NC(=S)N2c2ccccc2)C(O)C1O (stereo unspecified) ?
SENP1 FRET inh: 1.3; SENP8 block-2: 5.9

What do the screens show for `COc1ccc(C(=O)COC(=O)c2ccccc2O)c(OC)c1`?
SENP6 inh: 50.5*; SENP1 FRET inh: -5.4; SENP7 block: 43.4; SENP8 block-1: 31.1; SENP8 block-2: -20.3; SENP8 conf: 51.4*; SENP6 confirm: 43.9; SENP7 conf: 36.8; Casp3 SENP sel: 27.6; Luc interf: 29.1

What do the screens show for `Cc1ccc(-c2noc(CCC(=O)Nc3cccc(C(=O)NC4CC4)c3)n2)cc1`?
SENP1 FRET inh: -0.1; SENP8 block-2: 11.6

What do the screens show for `CCn1c(COc2ccccc2C)nc2ccccc21`?
SENP6 inh: 74.6*; SENP1 FRET inh: -0.4; Platelet DG rel: -2.5; SENP7 block: 47.1; SENP8 block-1: 58.5*; SENP8 block-2: 17.5; SENP8 conf: 41.3; SENP6 confirm: 39.7; SENP7 conf: 78.5*; Casp3 SENP sel: 53.1*; Luc interf: 28.6

What do the screens show for `COc1cccc(-c2nc3ccccc3s2)c1O`?
SENP6 inh: 76.9*; SENP1 FRET inh: -77.4; Platelet DG rel: 6.9; SENP7 block: 86.4*; SENP8 block-1: 53.8*; SENP8 block-2: -395.0; SENP8 conf: 39.0; SENP6 confirm: 57.9*; SENP7 conf: 96.5*; Casp3 SENP sel: 74.2*; Luc interf: 5.3
